Measured values taken from PMC6745485 (Heliyon, 2019).
“And” between values parts separate entries of the source, which are not always exact repeats. Equal values may be shown once. “Also recorded” adds a separate entry of the source. Read-outs that look alike come from different tables or passages of the source.

Tests used:
rat CAR [1] = biological target: T1, rat CAR (Rattus norvegicus, UniProt Q9QUS1); conditions: ref Omiecinski et al., 2011a; cited from earlier work
T1 sequence (Q9QUS1 1-358): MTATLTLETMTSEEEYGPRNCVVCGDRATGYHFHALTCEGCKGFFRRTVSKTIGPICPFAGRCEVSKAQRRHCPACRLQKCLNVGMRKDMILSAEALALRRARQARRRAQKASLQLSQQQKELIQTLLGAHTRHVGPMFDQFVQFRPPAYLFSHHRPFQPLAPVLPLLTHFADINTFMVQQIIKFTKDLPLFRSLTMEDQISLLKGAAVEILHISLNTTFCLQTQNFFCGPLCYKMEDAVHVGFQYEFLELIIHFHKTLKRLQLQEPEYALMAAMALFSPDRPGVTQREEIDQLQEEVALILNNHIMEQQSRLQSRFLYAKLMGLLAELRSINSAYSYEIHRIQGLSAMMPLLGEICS

rat PXR [2] = biological target: T2, rat PXR (Rattus norvegicus, UniProt Q9R1A7); assay: Rat PXR reporter gene assay in COS-1 cells; assay type: cell-based; conditions: for Agonistic activity REC20 PXR: concentration showing 20% of the agonistic activity of 1 μM PCN, ±SD; for PXR agonistic activity (in words): up to 30 μM
T2 sequence (Q9R1A7 1-431): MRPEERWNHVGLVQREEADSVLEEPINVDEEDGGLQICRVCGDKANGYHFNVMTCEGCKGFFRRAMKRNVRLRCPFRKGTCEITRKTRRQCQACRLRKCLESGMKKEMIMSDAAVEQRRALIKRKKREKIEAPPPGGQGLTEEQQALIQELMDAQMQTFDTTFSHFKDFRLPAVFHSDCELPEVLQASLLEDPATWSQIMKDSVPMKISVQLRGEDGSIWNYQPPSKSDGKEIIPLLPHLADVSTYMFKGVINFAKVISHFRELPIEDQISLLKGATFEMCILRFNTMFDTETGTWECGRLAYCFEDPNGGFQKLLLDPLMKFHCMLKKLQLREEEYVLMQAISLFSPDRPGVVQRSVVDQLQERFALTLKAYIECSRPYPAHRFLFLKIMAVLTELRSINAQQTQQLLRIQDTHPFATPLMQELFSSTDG
How it was run: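 COS-1 cells (1×10^4/well) co-transfected with rat PXR expression, reporter and Renilla control plasmids via jetPEI. After 24 h, test compound or 0.1% DMSO added in serum-free D-MEM for 24 h. Dual-luciferase read-out, firefly normalized to Renilla, fold vs vehicle. REC20: concentration reaching 20% of 1 μM PCN activity. Mean ± SD, ≥3 experiments in duplicate; Dunnett's test.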

rat PXR [3] = biological target: T2, rat PXR; assay type: cell-based; conditions: microsomes of PB- and MC-treated rats, NADPH, vs boiled microsomes
How it was run: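 Test compound (1 μmol) incubated 30 min at 37 °C in 0.1 M K,Na-phosphate pH 7.4. Mix held an NADPH-generating system and liver microsomes (60 mg protein) from male SD rats given PB 80 mg/kg i.p. plus MC 25 mg/kg p.o. daily for 3 d. Boiled microsomes were the control. Ethyl acetate extract went into DMSO and onto transfected COS-1 cells for 24 h. Normalized firefly/Renilla fold vs vehicle; n=3, t-test.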

rat CAR [4] = biological target: T1, rat CAR; assay: Rat CAR reporter gene assay in COS-1 cells; assay type: cell-based; conditions: for Agonistic activity REC20 CAR: concentration showing 20% of the agonistic activity of 30 μM artemisinin; for Agonistic activity REC20 CAR / Inverse agonistic activity RIC20 CAR: ±SD; for Inverse agonistic activity RIC20 CAR: concentration showing 80% of the activity of the vehicle control
rat PPARα = biological target: T3, rat PPARα (Rattus norvegicus, UniProt P37230); assay: Rat PPARα reporter gene assay in COS-1 cells; assay type: cell-based; conditions: concentration showing 20% of the agonistic activity of 30 μM BZF; ±SD
T3 sequence (P37230 1-468): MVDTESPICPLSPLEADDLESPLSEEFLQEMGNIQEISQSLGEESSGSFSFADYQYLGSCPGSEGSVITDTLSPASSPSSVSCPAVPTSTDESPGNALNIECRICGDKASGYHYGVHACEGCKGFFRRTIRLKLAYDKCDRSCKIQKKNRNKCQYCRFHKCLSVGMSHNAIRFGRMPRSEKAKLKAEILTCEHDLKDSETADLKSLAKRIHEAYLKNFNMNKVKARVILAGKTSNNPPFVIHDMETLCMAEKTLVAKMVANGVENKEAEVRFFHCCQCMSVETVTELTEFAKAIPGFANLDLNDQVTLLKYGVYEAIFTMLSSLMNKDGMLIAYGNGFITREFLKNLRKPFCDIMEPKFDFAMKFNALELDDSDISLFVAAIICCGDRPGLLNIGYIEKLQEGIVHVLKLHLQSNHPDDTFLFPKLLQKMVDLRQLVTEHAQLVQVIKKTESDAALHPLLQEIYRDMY

mouse PPARα = conditions: among 12 pyrethroid pesticides; ref Takeuchi et al., 2006; cited from earlier work
rat CAR [5] = biological target: T1, rat CAR; assay type: cell-based; conditions: 3–10 μM
How it was run: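 Microsomal mix: NADPH-generating system plus PB/MC-induced male SD rat liver microsomes (60 mg protein) in pH 7.4 phosphate, 30 min, 37 °C; boiled-microsome control. Extracts dried, redissolved in DMSO, diluted into serum-free medium. CAR-transfected COS-1 cells dosed 12 h after transfection, 24 h exposure. Firefly/Renilla luciferase read as fold vs vehicle; 3 experiments, Student's t-test vs boiled.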

human CAR = conditions: cited from earlier work
mouse CAR = conditions: cited from earlier work

| Molecule | PXR activity, fold compared with the control (rat PXR [2]; 1 μM or lower) | PXR activity, fold compared with the control (rat PXR [2]; concentration range 1–30 μM) | Agonistic activity REC20 PXR (rat PXR [2]) | Change of PXR activity upon incubation with rat liver microsomes (rat PXR [3]) | Agonistic activity REC20 CAR (rat CAR [4]) | Inverse agonistic activity RIC20 CAR (rat CAR [4]) | Agonistic activity REC20 PPARα (rat PPARα) | CAR inverse agonistic activity (in words) (rat CAR [4]; up to 30 μM) | further results |
| --- | --- | --- | --- | --- | --- | --- | --- | --- | --- |
| Clc1ccc(-c2nc3sccn3c2C=NOCc2ccc(Cl)c(Cl)c2)cc1 [CITCO, 6-(4-chlorophenyl)imidazo[2,1-b][1,3]thiazole-5-carbaldehyde O-(3,4-dichlorobenzyl)oxime] | – | – | – | – | – | – | – | – | Rat CAR activity (rat CAR [1]): inactive toward rat CAR |
| CC1(C)[C@H](C=C(Cl)Cl)[C@H]1C(=O)OCc1cccc(Oc2ccccc2)c1 [trans-permethrin] | about 2 fold | about 3 fold | 0.674 ± 0.0526 µM | decreased | 4.19 µM and 4.19 ± 3.26 µM | - ^c (No effect (REC20 > 30 μM)) | - ^c (No effect (REC20 > 30 μM)) | – | CAR agonistic activity (in words) (rat CAR [4]; up to 30 μM): showed CAR agonistic activity at higher concentrations; also recorded: weak CAR agonistic activity |
| Clc1cnc(Oc2ccc(Oc3ncc(Cl)cc3Cl)cc2)c(Cl)c1 [TCPOBOP, 1,4-bis[2-(3,5-dichloropyridyloxy)]benzene] | – | – | – | – | – | – | – | – | Rat CAR activity (rat CAR [1]): inactive toward rat CAR |
| C=CCC1=C(C)C(OC(=O)C2C(C=C(C)C)C2(C)C)CC1=O (stereo not shown) [allethrin] | about 2 fold | about 3 fold | 0.668 ± 0.129 µM | slightly decreased | - ^c (No effect (REC20 > 30 μM)) | - ^c (No effect (REC20 > 30 μM)) | - ^c (No effect (REC20 > 30 μM)) | – | – |
| pyrethrin | – | – | – | – | – | – | – | – | Mouse PPARα activation (mouse PPARα): activated mouse PPARα |
| CC(C)C(C(=O)OC(C#N)c1cccc(Oc2ccccc2)c1)c1ccc(Cl)cc1 (stereo not shown) [fenvalerate] | – | – | 0.617 ± 0.138 µM | markedly decreased; also recorded: significantly decreased | - ^c (No effect (REC20 > 30 μM)) | 0.846 µM and 0.846 ± 0.394 µM | - ^c (No effect (REC20 > 30 μM)) | showed CAR inverse agonistic activity | Change of CAR inverse agonistic activity after incubation with liver microsomes (rat CAR [5]): tended to decrease; Human CAR agonistic activity (human CAR; ref Abass et al. (2012)): possessed agonistic activity; Human CAR agonistic activity (human CAR; ref Baldwin and Roling (2009)): agonists; Effect on CAR activation induced by artemisinin (rat CAR [4]; artemisinin 10 μM, test compound 0.1–30 μM): significantly inhibited CAR activation by artemisinin; Mouse CAR agonistic activity (mouse CAR; ref Abass et al. (2012)): not mouse CAR; Mouse CAR agonistic activity (mouse CAR; ref Baldwin and Roling (2009)): agonists |
| CC(C)=CC1C(C(=O)OCc2cccc(Oc3ccccc3)c2)C1(C)C (stereo not shown) [phenothrin] | – | – | 3.89 ± 1.03 µM | to the control level; also recorded: significantly decreased | - ^c (No effect (REC20 > 30 μM)) | - ^c (No effect (REC20 > 30 μM)) | - ^c (No effect (REC20 > 30 μM)) | showed CAR inverse agonistic activity | PXR agonistic activity (in words) (rat PXR [2]): relatively weak activities |
| CC(C)=C[C@@H]1[C@@H](C(=O)OCc2coc(Cc3ccccc3)c2)C1(C)C [bioresmethrin] | – | – | 1.92 ± 0.724 µM | slightly decreased | - ^c (No effect (REC20 > 30 μM)) | - ^c (No effect (REC20 > 30 μM)) | - ^c (No effect (REC20 > 30 μM)) | showed CAR inverse agonistic activity | PXR agonistic activity (in words) (rat PXR [2]): relatively weak activities |
| CC1(C)C(C=C(Cl)Cl)C1C(=O)OC(C#N)c1cccc(Oc2ccccc2)c1 (stereo not shown) [cypermethrin] | about 2 fold | about 3 fold | 0.468 ± 0.0267 µM | – | - ^c (No effect (REC20 > 30 μM)) | - ^c (No effect (REC20 > 30 μM)) | - ^c (No effect (REC20 > 30 μM)) | – | Human CAR agonistic activity (human CAR; ref Baldwin and Roling (2009)): agonists; Mouse CAR agonistic activity (mouse CAR; ref Baldwin and Roling (2009)): agonists |
